SIAE inh: inhibitors of human sialic acid acetylesterase SIAE; Q9HAT2; SIAE FP-Rh probe binding, fluorescence polarization; inhibition, % at 9.66 µM; 370,000 compounds, 0.69% hits; AID 1053197;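 active = inhibition above a cutoff: mean of compounds within the control limits plus 3 SD of those, cut at about 17% in these data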;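 also: 0% = plate median of compound wells and 100% = probe without SIAE protein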
PRMT1 inh: inhibitors of human PRMT1; Q99873; recombinant PRMT1, activity-based probe fluorescence polarization; 370,000 compounds, 1.3% hits; inhibition, % at 2.79 µM;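 active = inhibition above about 21% made by adding two undisclosed values, limit read from the data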
Target sequence (Q99873 whole entry, looked up): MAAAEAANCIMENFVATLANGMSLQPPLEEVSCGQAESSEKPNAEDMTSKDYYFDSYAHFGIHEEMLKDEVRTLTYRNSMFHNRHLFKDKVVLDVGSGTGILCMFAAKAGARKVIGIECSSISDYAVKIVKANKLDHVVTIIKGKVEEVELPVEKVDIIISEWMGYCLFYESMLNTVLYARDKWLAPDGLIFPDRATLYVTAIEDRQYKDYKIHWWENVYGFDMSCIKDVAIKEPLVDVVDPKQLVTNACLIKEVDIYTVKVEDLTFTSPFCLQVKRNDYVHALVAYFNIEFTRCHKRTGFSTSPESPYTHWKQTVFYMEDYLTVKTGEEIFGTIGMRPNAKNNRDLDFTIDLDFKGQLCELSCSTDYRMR
RBBP9 inh: inhibitors of human serine hydrolase RBBP9. recombinant RBBP9, FP-Rh probe fluorescence polarization. 220,000 compounds, 0.2% hits. AID 1515. inhibition, % at 7.94 µM;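 active = inhibition above the campaign mean of all tested compounds plus 3 SD, cut at about 14% in these data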;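 also: plate controls were DMSO wells with RBBP9 for no effect and wells lacking RBBP9 protein for full effect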
Target sequence (O75884 whole entry, looked up): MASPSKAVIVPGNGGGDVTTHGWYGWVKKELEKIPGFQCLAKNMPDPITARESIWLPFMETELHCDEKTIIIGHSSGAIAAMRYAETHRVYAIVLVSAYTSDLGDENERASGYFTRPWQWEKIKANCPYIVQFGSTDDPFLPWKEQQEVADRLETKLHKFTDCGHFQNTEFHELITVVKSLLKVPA
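System: RBBP9 protein / Quantity: 2.5 µM RBBP9 dispensing solution, before mixing / Also added: Serine-hydrolase probe FP-Rh, 375 nM pre-mixing / Dosing: 7.94 µM single dose, 0.794% DMSO / Timing: enzyme-compound preincubation 30 min, then probe labeling 45 min, 25 °C / Signal: FP readout at 525/598 nm / Controls: DMSO-treated enzyme wells and wells lacking RBBP9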
GSTO1 inh: GSTO1 inhibition, counter-screen for RBBP9 inhibitors; P78417; recombinant GSTO1, activity-based probe fluorescence polarization; inhibition, % at 5.96 µM; 300,000 compounds, 1.1% hits; AID 1974;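 active = inhibition above the campaign mean inhibition plus 3 SD, cut at about 35% in these data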;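 also: 0% = GSTO1-1 with DMSO and 100% = wells lacking GSTO1-1 enzyme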
PAD4 FP inh: blocks human protein arginine deiminase 4; 330,000 compounds, 0.41% hits; inhibition, % at 6.36 µM; recombinant PAD4, RCA probe fluorescence polarization;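 active = percent inhibition above a cutoff equal to the mean of all tested compounds plus 3 SD, cut at about 15% in these data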;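 also: 0% = PAD4 with RCA probe and DMSO and 100% = probe without PAD4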
PRMT1 inh conf: confirmation of human PRMT1 inhibitors; shares compounds with PRMT1 inh; recombinant His-PRMT1, activity-based probe fluorescence polarization; inhibition, % at 2.79 µM; 3,300 compounds, 42% hits; AID 687036;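 active = mean inhibition across replicates above the hit cutoff derived for the earlier primary screen, cut at about 22% in these data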
* hit, by the source's call; / = no result given. Hits are enriched below; roughly 2.7% of the tested compounds scored in any of these assays.

SMILES	SIAE inh	PRMT1 inh	RBBP9 inh	GSTO1 inh	PAD4 FP inh	PRMT1 inh conf
O=C(Nc1nc2ccc(S(=O)(=O)N3CCCC3)cc2s1)c1ccccn1	-12	0	-12	16	-6	/
C=CCNC(=S)NC(=O)c1ccc(C)c(Br)c1	0	0	-9	0	1	/
COc1ccc(Br)cc1CN1CCCC(C(=O)N2CCCCCC2)C1 (stereo not drawn)	6	5	4	7	0	/
Cc1ccc(/C=C/C(=O)NCCc2cccc(Cl)c2)o1	-1	46*	/	0	-2	90*
O=C1C=C(C2OC(CO)C(O)C2O)C(=O)N1 (stereo not drawn)	-1	70*	/	/	/	71*
COC(=O)C1=C(O)/C(=C\c2ccc(CNS(=O)(=O)c3ccccc3)o2)N=C1C	15	39*	2	20	2	16
Cc1ccc2nc(N(CCCN(C)C)C(=O)c3ccc(S(=O)(=O)N4CCc5ccccc5C4)cc3)sc2c1	0	-1	/	-1	-2	/
CC(C)n1c(=O)[nH][nH]c1=S	9	70*	-7	2	1	91*
CC(=O)/C=C1\N(C)c2ccc(C)cc2C1(C)C	-29	1	-18	-26	-80	/
Oc1cc2c(cc1O)[C@H]1c3ccc(O)c(O)c3OC[C@@]1(O)C2	-9	43*	/	/	7	38*
CCCOc1ccc(N2C(=O)CC(N3CCC(C(=O)OCC)CC3)C2=O)cc1 (stereo not drawn)	1	56*	-3	-1	-3	6
Cc1ccc2cc3c(N)c(C(=O)Nc4c(C)[nH]c(=O)[nH]c4=O)sc3nc2c1	-5	31*	-4	14	-2	2
CC(=O)Nc1ccc(NC(=O)CN(C)S(=O)(=O)c2ccc3nc(C)sc3c2)cc1	5	4	-8	2	-2	/
Cn1nc(C(C)(C)C)cc1C(=O)N1CCCCC1c1cc(C(=O)Nc2ccc3c(c2)OCO3)no1 (stereo not drawn)	-1	-1	/	/	/	/
Cc1cc2cc(C(c3nnnn3Cc3ccco3)N3CCc4ccccc4C3)c(=O)[nH]c2cc1C (stereo not drawn)	-2	69*	-1	-2	-8	66*
O=C(O)CC1S/C(=N/N=C/C=C/c2ccccc2[N+](=O)[O-])NC1=O (stereo not drawn)	3	1	4	-2	0	/
O=C(NN1C(=O)/C(=C/c2cccs2)SC1=S)c1cccnc1	4	27*	-7	23	-3	-1
O=C(Nc1ccc(F)cc1)c1nc(S(=O)(=O)Cc2ccccc2)ncc1Cl	3	39*	/	-16	-1	18
CN(C)c1ccc(N=c2sc3ccccc3n2C)cc1	-2	1	12	7	0	/
Cc1cc(NS(=O)(=O)c2ccc(NC(=O)CSc3nnc(-c4ccncc4)n3Cc3ccco3)cc2)nc(C)n1	-6	33*	/	/	/	-1
CCN1CCc2nc(N)sc2C1	-2	45*	-2	7	-6	22*
O=[N+]([O-])c1cc(-c2ccc(C(=S)N3CCOCC3)o2)ccc1Cl	6	44*	1	16	-14	18
Cc1ccc(NS(=O)(=O)c2cccc(C(=O)NC3CC3)c2)c(C)c1	-7	-2	/	/	4	/
Brc1ccc2[nH]c3nc(SCCN4CCOCC4)nnc3c2c1	2	2	-12	1	2	/
CCOc1cc(N2CCOCC2)c(OCC)cc1NC(=O)c1ccc(OC)cc1	7	0	-2	4	4	/
SMILES	SIAE inh	PRMT1 inh	RBBP9 inh	GSTO1 inh	PAD4 FP inh	PRMT1 inh conf
Cc1csc(NC(=O)CSc2nc(=O)[nH]c3c2CCCC3)n1	-4	3	/	12	2	/
Nc1ccccc1SC(CC(=O)c1ccccc1)c1ccc([N+](=O)[O-])cc1 (stereo not drawn)	6	83*	/	/	/	61*
COC(=O)c1cccc(Cn2ccc3ccc(-c4ccc5ccn(C(=O)c6ccccc6OC)c5c4)cc32)c1	-12	-6	/	/	/	/
O=c1c2cc(F)ccc2sn1-c1ccccc1Cl	7	61*	/	/	/	95*
O=C(CC1SC(=O)N(c2ccccc2)C1=O)Nc1ccc(Br)cc1 (stereo not drawn)	-1	32*	-6	-49	-17	102*
O=c1c(-c2ccco2)[n+]([O-])c2ccccc2n1OCc1c(F)cccc1F	1	0	5	15	6	/
COc1ccccc1/C=C/C=N/n1c(-c2cc(-c3ccccc3)n[nH]2)n[nH]c1=S	-32	26*	-13	-11	5	23*
Cc1ccc(/C=C/C(=O)Nc2nccs2)o1	3	29*	1	2	-6	5
COc1ccc(NC(=O)C2C3C=CC(O3)C2C(=O)O)cc1 (stereo not drawn)	13	36*	/	-4	1	8
CCCOc1ccc(C(=O)C(c2ccccc2)N2CCOCC2)cc1 (stereo not drawn)	-1	3	-11	2	-1	/
Cc1nc2c(ccc3nc(NC(=O)Cc4cccc5ccccc45)sc32)s1	-109	-2	-9	-24	-2	/
Cc1cccc2sc(NC(=O)Cn3c(C)csc3=O)nc12	-1	5	/	/	/	/
CCCCCCC(=O)N(O)C1CC(=O)N(c2ccc(C)cc2)C1=O (stereo not drawn)	1	87*	-10	-1	-2	91*
Cc1ccc(C2OC34CCCCCC3C(C#N)(C(=N)O4)C2(C#N)C#N)cc1 (stereo not drawn)	-2	0	0	-3	2	/
C=CCOc1ccc(/C=C2/C(=O)ON=C2C)cc1OC	8	1	/	4	2	/
Cc1ccc(/C=C/C(=O)OCc2nc(N)nc(Nc3ccccc3C)n2)o1	-1	34*	-10	4	-1	-6
COc1ccccc1NC(=O)CSc1nnc2ccc(-c3cccnc3)nn12	-2	-1	-6	-5	2	/
Cc1cccc(NC(=O)CN2C(=O)S/C(=C\c3ccc(O)c([N+](=O)[O-])c3)C2=O)c1	9	5	-2	-13	-3	/
Cc1c(Cl)cnn1CC(=O)NC1C(=O)N2C(C(=O)O)=C(CSc3nnnn3C)CSC12 (stereo not drawn)	-5	62*	-8	-5	0	35*
CCC1CCCCN1CCCNC(=O)CN1C(=O)CSc2ccc(S(=O)(=O)N3CCOCC3)cc21 (stereo not drawn)	-4	0	/	5	4	/
Nc1ccn([C@@H]2CS[C@H](CO)O2)c(=O)n1	/	/	-11	0	-3	/
S=C(c1ccc(-c2cccc(Cl)c2)o1)N1CCCCC1	-2	-1	-8	-2	-2	/
Cc1ccc(O)c(C(=O)c2cc(C#N)c(=O)n(-c3nccs3)c2)c1	-13	39*	-5	9	-11	31*
Cc1ccc(C)c(NC(=S)c2nc3ccccc3s2)c1	-2	29*	-11	-6	3	9

Compound activity from PubChem.
